LYP inh 2 = blocks human PTPN22 phosphatase activity. inhibition, % at 2 µM. AID 640. hit rate 0.21% among 96,000. Q9Y2R2. recombinant LYP catalytic domain, DiFMUP fluorescence;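 active = inhibition at 2 µM at or above a set limit, the screen mean plus 3 SD, cut at about 24% in these data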;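 note: 0% = DMSO with enzyme and 100% = enzyme fully blocked by orthovanadate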
Target sequence (Q9Y2R2 whole entry, looked up, the tested form may be a part): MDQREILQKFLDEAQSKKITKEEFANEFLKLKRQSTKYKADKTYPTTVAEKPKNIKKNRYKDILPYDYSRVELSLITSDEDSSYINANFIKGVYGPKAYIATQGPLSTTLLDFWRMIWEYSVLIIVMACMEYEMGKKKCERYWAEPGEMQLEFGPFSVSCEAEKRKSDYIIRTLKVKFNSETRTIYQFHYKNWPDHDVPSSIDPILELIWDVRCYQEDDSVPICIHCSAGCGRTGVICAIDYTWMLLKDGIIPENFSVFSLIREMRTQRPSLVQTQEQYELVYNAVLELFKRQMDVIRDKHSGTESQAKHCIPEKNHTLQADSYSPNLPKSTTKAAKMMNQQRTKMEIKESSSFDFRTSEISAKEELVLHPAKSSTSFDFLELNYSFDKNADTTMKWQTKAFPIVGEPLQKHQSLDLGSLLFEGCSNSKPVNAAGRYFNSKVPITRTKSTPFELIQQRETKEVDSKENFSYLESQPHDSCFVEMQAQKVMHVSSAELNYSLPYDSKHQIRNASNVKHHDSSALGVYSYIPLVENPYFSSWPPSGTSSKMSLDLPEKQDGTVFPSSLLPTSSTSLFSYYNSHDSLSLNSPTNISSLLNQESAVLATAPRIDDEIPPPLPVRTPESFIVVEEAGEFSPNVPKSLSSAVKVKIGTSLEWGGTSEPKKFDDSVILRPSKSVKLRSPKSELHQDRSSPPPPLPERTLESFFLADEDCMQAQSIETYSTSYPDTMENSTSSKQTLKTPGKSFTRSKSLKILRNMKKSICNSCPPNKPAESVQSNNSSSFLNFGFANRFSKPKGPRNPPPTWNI
EphB4 antag = blocks human EphB4 binding to ephrin-B2. P54760. EphB4 LBD / TNYL-RAW-Alexa532 peptide, fluorescence polarization. inhibition, % at 7 µM. hit rate 0.15% among 97,000. AID 720;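 active = inhibition above the screen-wide mean inhibition plus 3 SD, cut at about 15% in these data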;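 note: 0% = DMSO wells and 100% = excess unlabeled TNYL-RAW peptide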
PTPN22 act = LYP (human) phosphatase activation; Q9Y2R2; recombinant LYP, DiFMUP fluorescence; 0 = plate median, 100 = signal doubled; activation, % at 2 µM; hit rate 0.11% among 96,000;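 active = activation at 2 µM above a set limit, the mean plus 5 SD, cut at about 37% in these data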
Rev-RRE block = inhibitors of HIV-1 Rev-RRE RNA interaction. P05866. hit rate 0.79% among 97,000. inhibition, % at 8 µM. AID 704. Rev peptide-RRE RNA binding, FRET;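 active = inhibition above the screen-wide mean plus 3 SD, cut at about 35% in these data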;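 note: 0% = median DMSO wells and 100% = median Neomycin B control wells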
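System: Cy5-labelled duplex RRE RNA binding fluorescein-labelled HIV Rev peptide; Signal: fluorescein-to-Cy5 FRET, 480 nm excitation; Also added: labelled Rev peptide; Compound: one concentration, 8 µM nominal; Buffer or medium: HEPES pH 7.5 salt buffer with EDTA; Read-out: % inhibition of FRET ratio versus controls; Schedule: 5 min preincubation and 15 min binding, 25 °C.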
Active calls of the source: *; . = not tested or not shown; [ ] = remark or other dose. Most compounds without a hit are left out; they make up all but 1.3% or so of the library.

SMILES	LYP inh 2	EphB4 antag	PTPN22 act	Rev-RRE block
Nn1cnnc1N/N=C/c1cc(Br)cc(Br)c1O	28*	9	-24	7
COc1ccc2c(CC(=O)Nc3ccc(OC)c(NS(=O)(=O)c4ccc(F)cc4)c3)coc2c1	-5	-8	3	5
CCN(CC)c1ccc(/C=C2\C(=O)N(c3ccc([N+](=O)[O-])cc3)N=C2N2CCOCC2)cc1	-7	0	7	6
C/C(=N\NC(=O)c1cccc(F)c1)c1ccc(Br)s1	-1	-5	5	-5
COc1ccc(S(=O)(=O)C(C#N)c2nc3ccccc3nc2N2CCCC(C)C2)cc1 (centres undefined)	2	0	-6	38*
CCCN1CCCc2cc(CN)ccc21	1	6	-3	46*
Cn1nc(-c2ccccc2)c(C(=O)Nc2ccc(Cl)cc2)c1Cl	-6	-2	10	2
CCn1nnnc1SCC(=O)Nc1nc(-c2cccs2)cs1	-1	2	5	3
COc1ccccc1NC(=O)CSc1nnc(COc2ccc(Cl)cc2)n1Cc1ccco1	-8	-2	5	4
CCOC(=O)c1c(NC(=O)CN2CCCCC2)sc2c1CCN(C(=O)OCC)C2	-3	4	0	7
N=C1/C(=C\c2ccc(SCc3ccco3)o2)C(=O)N=C2SC=NN12	5	-7	0	59*
O=C(N/N=C/C=C/c1ccccc1)C1CC1c1ccccc1 (centres undefined)	-17	-5	14	14
CCOc1ccc(C2=C/C(=C/c3cccnc3)C(=O)O2)cc1	12	0	-7	111*[fluorescence artefact?]
CC(C)(C)N=C1NC(=NC(C)(C)C)c2ccccc21	4	-1	0	3
CCCN1C(=O)/C(=C/c2c(NCCCOCC)nc3c(C)cccn3c2=O)SC1=S	3	-4	-2	76*
Cc1ccc(-c2n[nH]c3c2CCC3)cc1	7	5	-8	0
CCCCc1ccc(C2C(C#N)=C(N)SC(N)=C2C#N)s1	0	-2	-2	66*
N=C1C=CC=C2C1=NC1(CCCCC1)N2O	2	10	-5	3
C/C(=N\NC(=O)C(NC(=O)c1ccccc1)C(C)C)c1ccccc1 (centres undefined)	-6	0	9	0
Cc1nc2ccc(S(=O)(=O)NCC(=O)NCc3ccc4c(c3)OCO4)cc2s1	27*	-4	-27	2
Cc1cc(=O)oc(C)c1C(=O)OCC(=O)c1ccc(Cl)cc1	4	16*	-2	4
NC1=CC(=O)c2cccc3cccc1c23	-4	13	2	56*
Cc1ccc(C(=O)C(C)Oc2cccc(NC(=O)c3ccco3)c2)cc1 (centres undefined)	-11	4	3	12
CCOc1cc(/C=C(/C#N)C(=O)Nc2ccc(O)cc2)cc(Br)c1O	17	-3	-13	117*[fluorescence artefact?]
Cc1sccc1C1C(C#N)=C(N)SC(N)=C1C#N	-14	5	14	75*
SMILES	LYP inh 2	EphB4 antag	PTPN22 act	Rev-RRE block
O=C(c1cccs1)c1no[n+]([O-])c1C(=O)c1cccs1	92*	9	-91	2
CC(=O)c1sc2nc(-c3cccs3)cc(C(F)(F)F)c2c1N	-14	-2	11	107*[fluorescence artefact?]
CC1CCCN(c2nc3ccccc3nc2C(C#N)S(=O)(=O)c2cccs2)C1 (centres undefined)	-14	3	12	15
Cc1ccc(-n2c([O-])nc(-[n+]3ccccc3)c2C=O)cc1	-4	-3	7	11
Cc1c(C2Nc3ccccc3NC3=C2C(=O)CC(C)(C)C3)cnn1C (centres undefined)	16	1	-13	13
O=C(c1c[nH]c2ccc(S(=O)(=O)N3CCC4(CC3)OCCO4)cc2c1=O)N1CCOCC1	-3	17*	0	9
COC(=O)c1cc(NC(=O)Cc2ccccc2[N+](=O)[O-])cc(C(=O)OC)c1	-9	2	16	3
COc1ccccc1N1C(=O)c2cccc3c(C(=O)O)ccc(c23)C1=O	5	5	-5	3
NC(=O)/C(=C/c1ccco1)NC(=O)/C=C/c1ccccc1	2	-8	1	1
O=C(N/N=C/c1ccc2ccccc2c1)c1ccc(COc2ccc3c(c2)CCC3)o1	33*	-8	-31	5
S=c1[nH]nc(COc2ccccc2)n1/N=C/C(Cl)=C/c1ccccc1	28*	-10	-26	-6
CCn1c(SCC(=O)Nc2ccc3c(c2)oc2ccccc23)nnc1-c1ccc(N)cc1	-6	-6	7	-1
CCOc1ccc(NC(=O)C(C)Oc2ccccc2C(=O)Nc2ccc(C)c(Cl)c2)cc1 (centres undefined)	-4	17*	8	15
O=C(Nc1ccccc1)c1cccnc1N1CCCC1	-1	-4	2	10
C=CCc1c(C)nc(C)nc1N/N=C/c1ccccc1O	10	-11	-7	41*
Cc1ccc(-n2c(C)cc(C(=S)N3CCOCC3)c2C)cc1C	19	0	-16	-1
O=C1c2ccccc2C(=O)N1CCCCN1CCN(CCCCN2C(=O)c3ccccc3C2=O)CC1	4	-1	-5	5
COc1cc(/C=C(\C#N)C(=O)Nc2ccc(SC(F)F)cc2)cc(OC)c1OC	0	9	-2	4
COC(=O)c1c(=O)n(O)c2ccc(OC)cc2[n+]1[O-]	6	9	-8	41*
CC1=NN(C(=O)c2ccc(Cn3nc(C)cc3C)o2)C(O)(C(F)(F)F)C1 (centres undefined)	-7	4	3	2
Cc1nnc(C)n1/N=C/c1cc(Br)cc(Br)c1O	0	-6	-4	19
CCc1nnc(SCc2ccc(C(=O)OC)o2)n1N	4	6	-5	3
Cc1ccc(NC(=O)C2=C(O)c3ccccc3N(C)S2(=O)=O)cc1	.	6	.	9
CCCCC1(C)OC(=O)C(=Cc2ccc(N(CC)CC)cc2)C(=O)O1 (centres undefined)	-10	-12	11	87*[fluorescence artefact?]
Cc1cc(C)nc(N2CCCC(C(=O)NCc3ccccc3)C2)n1 (centres undefined)	2	29*	-2	6
COc1ccc(S(=O)(=O)Nc2ccc(S(=O)(=O)N3CCCCC3)cc2)cc1	25*	0	-25	9
Cc1ccc(C)c(NS(=O)(=O)c2ccc(NC(=O)c3ccco3)cc2)c1	4	-4	-1	9
CCOC(=O)c1c(C)oc2ccc(O)c(CN(C)C)c12	4	-2	-4	-4
Cc1cc(C)n2c(SCC(=O)N3CCN(S(=O)(=O)c4ccc(Cl)cc4)CC3)nnc2n1	24*	3	-26	8

Screening data (PubChem BioAssay)
